Measured values pooled from the literature.
Protocols differ between the studies behind these lines. In brackets after ≈: the same amount, converted by molar mass.
Organism: Escherichia coli
Read-out: microbial growth

C[n+]1ccc(/C=C2\Sc3ccccc3N2CCCN2CCCCC2)c2ccccc21.[I-]
MIC (broth dilution; ATCCBAA2469): 4 µg/mL

CN[C@@H]1[C@H](O)[C@H](NC)[C@H]2O[C@@]3(O)C(=O)C[C@@H](C)O[C@H]3O[C@@H]2[C@H]1O
MIC (broth dilution; K12, K12): 25 µg/mL (≈ 75.2 µM)

C[n+]1c(/C=C/c2c[nH]c3ccccc23)cc(/C=C2\Sc3ccccc3N2CCCN2CCCC2)c2ccccc21.[I-]
MIC (broth dilution; ATCCBAA2469): 4 µg/mL

COC(=O)c1cc(-c2ccc(OC)c(NC(=O)Nc3ccc(Cl)c(Cl)c3)c2)on1
MIC (broth dilution; ATCC25922): > 64 µg/mL

CC(=O)C1=C(O)C(CC(C)C)NC1=O (stereo not drawn)
MIC (K12, K12): > 200 µg/mL

COC(=O)c1cc(-c2cccc(NC(=O)Nc3cccc(Cl)c3)c2)on1
MIC (broth dilution; ATCC25922): > 64 µg/mL

CN[C@H](CC(C)C)C(=O)N[C@H]1C(=O)N[C@@H](CC(N)=O)C(=O)N[C@H]2C(=O)N[C@H]3C(=O)N[C@H](C(=O)N[C@H](C(=O)O)c4cc(O)cc(O)c4-c4cc3ccc4O)[C@H](O)c3ccc(c(Cl)c3)Oc3cc2cc(c3O[C@@H]2O[C@H](CO)[C@@H](O)[C@H](O)[C@H]2O[C@H]2C[C@](C)(N)[C@H](O)[C@H](C)O2)Oc2ccc(cc2Cl)[C@H]1O
MIC (broth dilution; ATCCBAA2469): > 64 µg/mL

C[C@H]1COc2c(N3CCN(C)CC3)c(F)cc3c(=O)c(C(=O)O)cn1c23
MIC (broth dilution; ATCC25922): 0.0156 µg/mL (≈ 0.0432 µM)

CCCCCCC#Cc1cncc(-c2nnc(SCc3cc([N+](=O)[O-])cc([N+](=O)[O-])c3)n2C)c1
MIC: ≥ 20 µg/mL

C[n+]1c(/C=C/c2c[nH]c3ccccc23)cc(/C=C2\Sc3ccccc3N2CCCN2CCOCC2)c2ccccc21.[I-]
MIC (broth dilution; ATCCBAA2469): 64 µg/mL

COC(=O)c1cc(-c2cccc(NC(=O)Nc3cccc(C(F)(F)F)c3)c2)on1
MIC (broth dilution; ATCC25922): > 64 µg/mL

Cc1cc(/C=C2\Sc3ccccc3N2CCCN2CCCCC2)c2ccccc2[n+]1C.[I-]
MIC (broth dilution; ATCCBAA2469): 4 µg/mL

COC(=O)c1cc(-c2cccc(NC(=O)Nc3c(C)cccc3C)c2)on1
MIC (broth dilution; ATCC25922): > 64 µg/mL

Fc1c(F)c(F)c(F)c(F)c1F
MIC (ATCC25922): > 250 µg/mL

CC1(C)S[C@@H]2[C@H](NC(=O)[C@H](N)c3ccccc3)C(=O)N2[C@H]1C(=O)O
MIC (broth dilution; MDR; 16 h): 32 µg/mL (≈ 91.6 µM)

Oc1cc(Cl)ccc1Oc1ccc(Cl)cc1Cl
MIC (broth dilution; MG1655; clinical isolate): 0.5 µg/mL (≈ 1.73 µM)

CSc1ccc(/C=C/c2cc(/C=C3\Sc4ccccc4N3CCCN3CCCC3)c3ccccc3[n+]2C)cc1.[I-]
MIC (broth dilution; ATCCBAA2469): 32 µg/mL

COC(=O)c1cc(-c2cccc(NC(=O)Nc3ccc(Cl)cc3Cl)c2)on1
MIC (broth dilution; ATCC25922): > 64 µg/mL
